In article PMC6510378 (Clinical and Translational Science, 2019):

Tests used:
11β‐HSD2 = conditions: at concentrations < 3,000 nM; ref Internal study reports 3662‐PH‐0001 and 3662‐PH‐0001‐0004; cited from earlier work
[1] = Safety and tolerability, MAD study; type: in vivo, human; conditions: for Any TEAE / Drug-related TEAE / Number of TEAEs / Number of drug-related TEAEs / TEAE: Constipation / TEAE: Gastrointestinal disorders / TEAE: General disorders and administration site conditions / TEAE: Headache / TEAE: Medical device site reaction / TEAE: Nervous system disorders / TEAE: Skin and subcutaneous tissue disorders: MAD study
Method in brief: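 Safety was assessed from treatment-emergent adverse events: nature, frequency, severity, onset/offset and relatedness to study drug, coded by MedDRA system organ class. Also assessed were haematology, serum chemistry, urinalysis, physical examination with vital signs, and ECGs. CNS scales used were Bond and Lader VAS, ARCI-49 and Profile of Mood States. Data were summarized descriptively.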

[2] = SAD study plasma PK, single oral dose, healthy young subjects; type: in vivo, human; conditions: for Cmax / Tmax / AUC(0-inf) / half-life: human, plasma, po; for AUC(0-inf): AUCinf; for half-life: t½
Method in brief: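 Healthy adults aged 18–55, randomized 6 active : 2 placebo per cohort, received a single fasted oral dose (1–60 mg) with 240 mL water. Serial blood was drawn predose to 72 h, plus 96 and 120 h in the 6, 30 and 60 mg cohorts. Plasma drug was measured by validated HPLC-MS/MS, with below-limit values set to zero. Dose proportionality used a power model on log-transformed dose.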

[3] = 3 mg, Median, single oral dose 3 mg, n=6
[4] = 3 mg, Min–max, single oral dose 3 mg, n=6
[5] = 6 mg, Mean (SD), single oral dose 6 mg, n=6
[6] = 6 mg, Median, single oral dose 6 mg, n=6
[7] = 6 mg, Min–max, single oral dose 6 mg, n=6
[8] = 10 mg, Mean (SD), single oral dose 10 mg, n=3
[9] = 10 mg, Median, single oral dose 10 mg, n=3
[10] = 10 mg, Min–max, single oral dose 10 mg, n=3
[11] = 10 mg, Median, single oral dose 10 mg, n=6
[12] = 10 mg, Min–max, single oral dose 10 mg, n=6
[13] = 30 mg, Mean (SD), single oral dose 30 mg, n=6
[14] = 30 mg, Median, single oral dose 30 mg, n=6
[15] = 30 mg, Min–max, single oral dose 30 mg, n=6
[16] = 60 mg, Mean (SD), single oral dose 60 mg, n=6
[17] = 60 mg, Median, single oral dose 60 mg, n=6
[18] = 60 mg, Min–max, single oral dose 60 mg, n=6

For `Cn1c(-c2ccc(C(N)=O)cc2F)nnc1C(C)(C)Oc1c(F)cc(Cl)cc1F` [ASP3662], the “inhibition of 11β‐HSD2” value (11β‐HSD2) is given as “no inhibition”, the “subjects with TEAE headache” value ([1]; MAD part 2, 0.2 mg) is given as 2 n and the “subjects with TEAE headache” value ([1]; MAD part 2, 0.4 mg) is given as 1 n. The “subjects with TEAE headache” value ([1]; MAD part 2, 0.7 mg) was 1 n, the “subjects with TEAE headache” value ([1]; MAD part 2, 2 mg) was 1 n and the “Any TEAE” value ([1]; 10 mg, n=8) was 3 (37.5) n (%). The “Drug-related TEAE” value ([1]; 10 mg, n=8) was 2 (25.0) n (%), the “Number of TEAEs” value ([1]; 10 mg, n=8) was 3 and the “Number of drug-related TEAEs” value ([1]; 10 mg, n=8) was 2. For the same compound, the “TEAE: Constipation” value ([1]; 10 mg, n=8) was 0 n (%), the “TEAE: Gastrointestinal disorders” value ([1]; 10 mg, n=8) was 0 n (%) and the “TEAE: General disorders and administration site conditions” value ([1]; 10 mg, n=8) was 0 n (%). For the same compound, the “TEAE: Headache” value ([1]; 10 mg, n=8) was 0 n (%), the “TEAE: Medical device site reaction” value ([1]; 10 mg, n=8) was 0 n (%) and the “TEAE: Nervous system disorders” value ([1]; 10 mg, n=8) was 0 n (%). For the same compound, the “TEAE: Skin and subcutaneous tissue disorders” value ([1]; 10 mg, n=8) was 1 (12.5) n (%), the “Any TEAE” value ([1]; 20 mg, n=25) was 14 (56.0) n (%) and the “Drug-related TEAE” value ([1]; 20 mg, n=25) was 9 (36.0) n (%). For the same compound, the “Number of TEAEs” value ([1]; 20 mg, n=25) was 21, the “Number of drug-related TEAEs” value ([1]; 20 mg, n=25) was 12 and the “TEAE: Constipation” value ([1]; 20 mg, n=25) was 1 (4.0) n (%). The “TEAE: Gastrointestinal disorders” value ([1]; 20 mg, n=25) was 1 (4.0) n (%), the “TEAE: General disorders and administration site conditions” value ([1]; 20 mg, n=25) was 3 (12.0) n (%) and the “TEAE: Headache” value ([1]; 20 mg, n=25) was 5 (20.0) n (%). For the same compound, the “TEAE: Medical device site reaction” value ([1]; 20 mg, n=25) was 2 (8.0) n (%), the “TEAE: Nervous system disorders” value ([1]; 20 mg, n=25) was 9 (36.0) n (%) and the “TEAE: Skin and subcutaneous tissue disorders” value ([1]; 20 mg, n=25) was 0 n (%). The “Any TEAE” value ([1]; 50 mg, n=16) was 6 (37.5) n (%), the “Drug-related TEAE” value ([1]; 50 mg, n=16) was 4 (25.0) n (%) and the “Number of TEAEs” value ([1]; 50 mg, n=16) was 12. For the same compound, the “Number of drug-related TEAEs” value ([1]; 50 mg, n=16) was 6, the “TEAE: Constipation” value ([1]; 50 mg, n=16) was 2 (12.5) n (%) and the “TEAE: Gastrointestinal disorders” value ([1]; 50 mg, n=16) was 2 (12.5) n (%). The “TEAE: General disorders and administration site conditions” value ([1]; 50 mg, n=16) was 1 (6.3) n (%), the “TEAE: Headache” value ([1]; 50 mg, n=16) was 3 (18.8) n (%) and the “TEAE: Medical device site reaction” value ([1]; 50 mg, n=16) was 1 (6.3) n (%). The “TEAE: Nervous system disorders” value ([1]; 50 mg, n=16) was 3 (18.8) n (%), the “TEAE: Skin and subcutaneous tissue disorders” value ([1]; 50 mg, n=16) was 2 (12.5) n (%) and the “Any TEAE” value ([1]; ASP3662 total (10-50 mg), n=49) was 23 (46.9) n (%). The “Drug-related TEAE” value ([1]; ASP3662 total (10-50 mg), n=49) was 15 (30.6) n (%), the “Number of TEAEs” value ([1]; ASP3662 total (10-50 mg), n=49) was 36 and the “Number of drug-related TEAEs” value ([1]; ASP3662 total (10-50 mg), n=49) was 20. For the same compound, the “TEAE: Constipation” value ([1]; ASP3662 total (10-50 mg), n=49) was 3 (6.1) n (%), the “TEAE: Gastrointestinal disorders” value ([1]; ASP3662 total (10-50 mg), n=49) was 3 (6.1) n (%) and the “TEAE: General disorders and administration site conditions” value ([1]; ASP3662 total (10-50 mg), n=49) was 4 (8.2) n (%). The “TEAE: Headache” value ([1]; ASP3662 total (10-50 mg), n=49) was 8 (16.3) n (%), the “TEAE: Medical device site reaction” value ([1]; ASP3662 total (10-50 mg), n=49) was 3 (6.1) n (%) and the “TEAE: Nervous system disorders” value ([1]; ASP3662 total (10-50 mg), n=49) was 12 (24.5) n (%). For the same compound, the “TEAE: Skin and subcutaneous tissue disorders” value ([1]; ASP3662 total (10-50 mg), n=49) was 3 (6.1) n (%), the “deaths, TEAEs leading to discontinuation, serious or drug-related TEAEs” value ([1]; both SAD and MAD studies) was “No deaths, TEAEs leading to discontinuation, serious TEAEs” and the “potentially clinically significant orthostatic pulse rate measurements” value ([1]; elderly subjects who received ASP3662) was 44.4%. For the same compound, the “overall safety and tolerability” value ([1]; multiple oral doses up to 50 mg for 14 days) was “safe and well tolerated”, the Cmax ([2]; 1 mg, Mean (SD), single oral dose 1 mg, n=6) was 0.0433 ng/mL and the Cmax ([2]; 1 mg, Min–max, single oral dose 1 mg, n=6) was under 0.14 ng/mL. It also gave a Tmax ([2]; 1 mg, Median, single oral dose 1 mg, n=2) of 0.75 h, a Tmax ([2]; 1 mg, Min–max, single oral dose 1 mg, n=2) of 0.5 to 1 h and a Cmax ([2]; 3 mg, Mean (SD), single oral dose 3 mg, n=6) of 3.54 ng/mL. It also gave a Cmax [2, 3] of 1.6 ng/mL, a Cmax [2, 4] of 0.38 to 9.24 ng/mL and a Tmax [2, 3] of 2.5 h. It also gave a Tmax [2, 4] of 1 to 4.02 h, an AUC(0-inf) [2, 5] of 405 ng·h/mL and an AUC(0-inf) [2, 6] of 410 ng·h/mL. The AUC(0-inf) [2, 7] was 169 to 660 ng·h/mL, the Cmax [2, 5] was 28 ng/mL and the Cmax [2, 6] was 30.5 ng/mL. It also gave a Cmax [2, 7] of 10.8 to 43.7 ng/mL, a Tmax [2, 6] of 1.75 h and a Tmax [2, 7] of 1 to 4 h. It also gave a half-life [2, 5] of 37.7 h, a half-life [2, 6] of 37.9 h and a half-life [2, 7] of 28.5 to 46.3 h. For the same compound, the AUC(0-inf) [2, 8] was 858 ng·h/mL, the AUC(0-inf) [2, 9] was 953 ng·h/mL and the AUC(0-inf) [2, 10] was 620 to 1000 ng·h/mL. It also gave a Cmax ([2]; 10 mg, Mean (SD), single oral dose 10 mg, n=6) of 64 ng/mL, a Cmax [2, 11] of 60.9 ng/mL and a Cmax [2, 12] of 49 to 93.6 ng/mL. For the same compound, the Tmax [2, 11] was 1.75 h, the Tmax [2, 12] was 1 to 6 h and the half-life [2, 8] was 19.5 h. For the same compound, the half-life [2, 9] was 21.9 h, the half-life [2, 10] was 13.7 to 23 h and the AUC(0-inf) [2, 13] was 3620 ng·h/mL. It also gave an AUC(0-inf) [2, 14] of 3370 ng·h/mL, an AUC(0-inf) [2, 15] of 1630 to 6770 ng·h/mL and a Cmax [2, 13] of 258 ng/mL. For the same compound, the Cmax [2, 14] was 239 ng/mL, the Cmax [2, 15] was 151 to 386 ng/mL and the Tmax [2, 14] was 3.5 h. The Tmax [2, 15] was 1.5 to 4 h, the half-life [2, 13] was 17.6 h and the half-life [2, 14] was 17.4 h. It also gave a half-life [2, 15] of 14.5 to 20.2 h, an AUC(0-inf) [2, 16] of 8190 ng·h/mL and an AUC(0-inf) [2, 17] of 8460 ng·h/mL. It also gave an AUC(0-inf) [2, 18] of 5440 to 12500 ng·h/mL, a Cmax [2, 16] of 595 ng/mL and a Cmax [2, 17] of 566 ng/mL. The Cmax [2, 18] was 439 to 865 ng/mL, the Tmax [2, 17] was 3.5 h and the Tmax [2, 18] was 2 to 4 h. The half-life [2, 16] was 14.8 h, the half-life [2, 17] was 14.6 h and the half-life [2, 18] was 13.1 to 17.3 h. The “CL/F, Mean (SD)” value ([2]; single oral dose 6 mg, n=6) was 18.38 (9.909) L/hour, the “CL/F, Median” value ([2]; single oral dose 6 mg, n=6) was 15.62 L/h and the “CL/F, Min–max” value ([2]; single oral dose 6 mg, n=6) was 9.09 to 35.4 L/h. For the same compound, the “CL/F, Mean (SD)” value ([2]; single oral dose 10 mg, n=3) was 12.20 (3.403) L/hour, the “CL/F, Median” value ([2]; single oral dose 10 mg, n=3) was 10.49 L/h and the “CL/F, Min–max” value ([2]; single oral dose 10 mg, n=3) was 9.99 to 16.1 L/h. The “CL/F, Mean (SD)” value ([2]; single oral dose 30 mg, n=6) was 10.05 (4.856) L/hour, the “CL/F, Median” value ([2]; single oral dose 30 mg, n=6) was 9.012 L/h and the “CL/F, Min–max” value ([2]; single oral dose 30 mg, n=6) was 4.43 to 18.4 L/h. For the same compound, the “CL/F, Mean (SD)” value ([2]; single oral dose 60 mg, n=6) was 7.933 (2.407) L/hour, the “CL/F, Median” value ([2]; single oral dose 60 mg, n=6) was 7.091 L/h and the “CL/F, Min–max” value ([2]; single oral dose 60 mg, n=6) was 4.81 to 11.0 L/h.
